# Experimental data published in ChEMBL document CHEMBL4020816.
# Tests used:
# Cannabinoid receptor 1 [1] = molecular target: T1, Cannabinoid receptor 1 (Homo sapiens, UniProt P21554); test: Displacement of [3H]CP55940 from recombinant human CB1 receptor expressed in beta-galactosidase expressing CHOK1 cell membranes after 60 mins by scintillation spectrometry
# Cannabinoid receptor 1 [2] = molecular target: T1, Cannabinoid receptor 1; test: Displacement of [3H]CP55940 from recombinant human CB1 receptor expressed in beta-galactosidase expressing CHOK1 cell membranes assessed as kinetic rate index by measuring ratio of radioligand binding at 30 mins to 240 mins by scintillation spectrometry
# Cannabinoid receptor 1 [3] = molecular target: T1, Cannabinoid receptor 1; test: Antagonist activity at recombinant human CB1 receptor expressed in HEK293 cell membranes assessed as inhibition of CP55940-induced [35S]GTPgammaS binding preincubated for 1 hr followed by CP55940 addition and subsequent incubation with [35S]GTPgammaS measured after 30 mins by scintillation spectrometry; type: functional
# Procedure, shortened: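 Antagonism was measured by [35S]GTPγS binding at 30 °C on membranes of HEK-293 cells stably expressing recombinant human CB1.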
# T1 sequence (P21554 whole entry): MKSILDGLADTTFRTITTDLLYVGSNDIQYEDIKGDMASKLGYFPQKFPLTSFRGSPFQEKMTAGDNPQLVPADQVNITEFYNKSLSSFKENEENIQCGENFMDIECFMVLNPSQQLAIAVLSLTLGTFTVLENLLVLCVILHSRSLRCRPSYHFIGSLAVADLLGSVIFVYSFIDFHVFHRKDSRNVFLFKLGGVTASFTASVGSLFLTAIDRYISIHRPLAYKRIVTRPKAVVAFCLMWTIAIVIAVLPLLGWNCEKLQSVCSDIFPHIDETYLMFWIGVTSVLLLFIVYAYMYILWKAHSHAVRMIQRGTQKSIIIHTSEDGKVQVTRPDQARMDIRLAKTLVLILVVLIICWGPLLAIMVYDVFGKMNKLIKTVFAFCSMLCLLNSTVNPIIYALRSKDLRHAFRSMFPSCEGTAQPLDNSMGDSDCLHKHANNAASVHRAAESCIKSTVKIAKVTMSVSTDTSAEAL
SMILES,Ki (Cannabinoid receptor 1 [1]; read-out: Ki),Ratio (Cannabinoid receptor 1 [2]),IC50 (Cannabinoid receptor 1 [3]; read-out: IC50),Ki (Cannabinoid receptor 1 [1]; read-out: pKi (converted)),IC50 (Cannabinoid receptor 1 [3]; read-out: pIC50 (converted))
Cc1c(C(=O)NN2CCCCC2)nc(-c2ccc(Cl)cc2Cl)n1-c1ccc(OS(=O)(=O)CCC(C)(C)C)cc1,0.6 nM,0.73,2.4 nM,–,–
Cc1ccc(NC(=O)c2nc(-c3ccc(Cl)cc3Cl)n(-c3ccc(OS(=O)(=O)CCC(F)(F)F)cc3)c2C)nc1,0.14 nM,0.92,1.7 nM,–,–
Cc1c(C(=O)Nc2ccc(OC(F)(F)F)cc2)nc(-c2ccc(Cl)cc2Cl)n1-c1ccc(OS(=O)(=O)CCC(F)(F)F)cc1,0.22 nM,1.29,0.66 nM,0.501 nM,–
Cc1c(C(=O)N[C@H]2CCC[C@H](O)C2)nc(-c2ccc(Cl)cc2Cl)n1-c1ccc(OS(=O)(=O)CCC(F)(F)F)cc1 (racemic),0.1 nM,0.89,1.1 nM,–,–
Cc1c(C(=O)NN2CCCCC2)nc(-c2ccc(Cl)cc2Cl)n1-c1ccc(OCCCF)cc1,0.34 nM,1.09,6 nM,0.1 nM,–
CCCCS(=O)(=O)Oc1ccc(-n2c(-c3ccc(Cl)cc3Cl)nc(C(=O)NN3CCCCC3)c2C)cc1,0.18 nM,0.77,1.3 nM,–,–
Cc1c(C(=O)N[C@@H]2CCCC[C@H]2O)nc(-c2ccc(Cl)cc2Cl)n1-c1ccc(OS(=O)(=O)CCC(F)(F)F)cc1,0.3 nM,0.74,1.7 nM,–,–
Cc1c(C(=O)NN2CCCC(O)C2)nc(-c2ccc(Cl)cc2Cl)n1-c1ccc(OS(=O)(=O)CCC(F)(F)F)cc1 (racemic),0.27 nM,0.71,2.7 nM,–,–
Cc1c(C(=O)NN2CCCCC2)nc(-c2ccc(Cl)cc2Cl)n1-c1ccc(OS(=O)(=O)CCC(C)C)cc1,0.2 nM,1.02,1.3 nM,–,–
Cc1c(C(=O)NN2CCCCC2)nc(-c2ccc(Cl)cc2Cl)n1-c1ccc(OCCC(F)(F)F)cc1,1.26 nM,0.9,5.6 nM,–,–
Cc1c(C(=O)NC2CCC(O)CC2)nc(-c2ccc(Cl)cc2Cl)n1-c1ccc(OS(=O)(=O)CCC(F)(F)F)cc1 (mixture of isomers),0.37 nM,0.88,3.8 nM,–,–
Cc1c(C(=O)Nc2ccc(C(F)(F)F)cn2)nc(-c2ccc(Cl)cc2Cl)n1-c1ccc(OS(=O)(=O)CCC(F)(F)F)cc1,0.19 nM,1.39,0.61 nM,–,–
Cc1c(C(=O)N[C@@H]2CCCC[C@@H]2O)nc(-c2ccc(Cl)cc2Cl)n1-c1ccc(OS(=O)(=O)CCC(F)(F)F)cc1,0.027 nM,1.06,1.8 nM,0.01 nM,–
Cc1c(C(=O)NN2CCCCC2)nc(-c2ccc(Cl)cc2Cl)n1-c1ccc(OS(=O)(=O)CCCC(F)(F)F)cc1,0.062 nM,0.93,1.2 nM,–,–
Cc1c(C(=O)Nc2ccc(F)nc2)nc(-c2ccc(Cl)cc2Cl)n1-c1ccc(OS(=O)(=O)CCC(F)(F)F)cc1,0.13 nM,0.7,–,–,1.26 nM
Cc1c(C(=O)Nc2ccc(C(F)(F)F)nc2)nc(-c2ccc(Cl)cc2Cl)n1-c1ccc(OS(=O)(=O)CCC(F)(F)F)cc1,0.31 nM,1.12,2.2 nM,–,–
Cc1c(C(=O)NN2CCCCC2)nc(-c2ccc(Cl)cc2Cl)n1-c1ccc(OS(=O)(=O)CCC(F)(F)F)cc1,0.11 nM,1.02,1.1 nM,–,–
CCCS(=O)(=O)Oc1ccc(-n2c(-c3ccc(Cl)cc3Cl)nc(C(=O)NN3CCCCC3)c2C)cc1,0.28 nM,0.59,1.8 nM,–,–
Cc1c(C(=O)N[C@H]2CCCC[C@H]2N)nc(-c2ccc(Cl)cc2Cl)n1-c1ccc(OS(=O)(=O)CCC(F)(F)F)cc1 (racemic),0.52 nM,0.79,7.1 nM,–,–
Cc1c(C(=O)NN2CCCCC2)nc(-c2ccc(Cl)cc2Cl)n1-c1ccc(OCCCC(F)(F)F)cc1,0.32 nM,0.8,1.2 nM,–,–
Cc1c(C(=O)NN2CCCCC2)nc(-c2ccc(Cl)cc2Cl)n1-c1ccc(OS(=O)(=O)CCCF)cc1,0.32 nM,0.88,3.1 nM,–,–
Cc1c(C(=O)N[C@@H]2CCCC[C@@H]2N(C)C)nc(-c2ccc(Cl)cc2Cl)n1-c1ccc(OS(=O)(=O)CCC(F)(F)F)cc1 (racemic),–,0.74,–,–,–
